Data set [1] relates to Human immunodeficiency virus. The data set can be described thus: Antiviral activity against HIV in HEK293T cells after 48 hrs. The format is functional, organism-based. As to conditions: Human immunodeficiency virus 1, HEK-293T. Put shortly: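 HEK 293T cells grown in DMEM with 10% FBS and Pen/Strep/glutamine, seeded at 700 cells/well in 1536-well format, then cultured 24 h at 37 °C under 5% CO2. Compounds serially diluted in DMSO were added and incubated 1 h at 37 °C. Cells were then infected with HIV reporter virus at MOI ~1.0 and cultured 48 h at 37 °C. Read-out was luciferase activity.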

The nature of data set [2]: Cytotoxicity against HEK293T cells after 48 hrs. The format is cell-based, HEK-293T. The following applies: human. A digest of the protocol:
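293T cells seeded at 700 cells/well in 1536-well format and cultured 24 h at 37 °C under 5% CO2. Compounds serially diluted in DMSO were added. After culture, viability was read by Alamar Blue diluted 1:1 in DMEM, incubated 4 h at room temperature, with fluorescence intensity measured.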

Each structure is given as a SMILES string.

Consider `CCc1ncnc(NC(C)c2ccc(NC(=O)CCCC[C@@H]3SC[C@@H]4NC(=O)N[C@@H]43)cc2)c1Cl` (stereo partly drawn), for which the half-maximal effective concentration (EC50) (commonly the midpoint of the concentration-response curve) in data set [1] was found to be 0.622 µM. For the same compound, the CC50 – broadly, the concentration that lowers cell viability or growth by half – at 48 h in data set [2] was above 10 µM.

As for `CCCc1ncnc(NC(CC)c2ccc(Oc3ccc(F)cc3)cc2)c1Br` (stereo not drawn), a half-maximal response in data set [1] (EC50) required 0.76 µM. The same compound returned a CC50 at 48 h in data set [2] above 10 µM.

Regarding `CCc1ncnc(NC(CC)c2ccc(C(C)(C)C)cc2)c1Cl` (stereo not drawn), the EC50 in data set [1] was determined as 0.028 µM. In data set [2], this compound returned a CC50 at 48 h above 10 µM.

As to `CCCc1cc(NC(CC)c2ccc(Oc3ccc(F)cc3)cc2)ncn1` (stereo not drawn), in data set [1], the EC50 is 0.096 µM. In data set [2], this compound registered a CC50 at 48 h above 10 µM.

Regarding `CCc1ncnc(NC(C)c2ccc3c(c2)CCCC3)c1Cl` (stereo not drawn), the EC50 in data set [1] worked out at 0.17 µM. Also, the CC50 at 48 h in data set [2] is above 10 µM.

In data set [1], `CCc1ncnc(NC(CC)c2ccc(N(C)C)cc2)c1Cl` (stereo not drawn) returned an EC50 of 0.341 µM. Further, the 50% cytotoxic concentration (CC50) at 48 h in data set [2] is above 10 µM.

Turning to `CCc1ncnc(NC(C)c2ccc3ccccc3n2)c1Cl` (stereo not drawn), it took 0.042 µM to reach a half-maximal effect in data set [1] (EC50). The compound further displayed a CC50 at 48 h in data set [2] above 10 µM.

Turning to `CCc1ncnc(NC(C)c2ccc(OC(=O)NCCCOCCCNC(C)=O)cc2)c1Cl` (stereo not drawn), in data set [1], the concentration giving a half-maximal response (EC50) was found to be 0.005 µM. The CC50 at 48 h in data set [2] is above 10 µM.

`CCc1ncnc(NC(CC)c2ccc([N+](=O)[O-])cc2)c1Cl` (stereo not drawn): the response in data set [1] was half-maximal at 2.66 µM (EC50). This compound returned a CC50 at 48 h in data set [2] above 10 µM.

Compound `CCc1ncnc(NC(C)c2ccc(OC(=O)N(C)C)cc2)c1Cl` (stereo not drawn) gave a 50% effective concentration (EC50) in data set [1] of 0.004 µM. The CC50 at 48 h in data set [2] was above 10 µM.

In the case of `CCc1ncnc(NC(C)c2cccc3ccccc23)c1Cl` (stereo not drawn), in data set [1], the EC50 was 0.095 µM. Besides, the CC50 at 48 h in data set [2] was above 10 µM.

As to `CCc1ncnc(NC(C)c2ccc(NC(=O)N(C)CCOCCN(C)C(C)=O)cc2)c1Cl` (stereo not drawn), the EC50 in data set [1] amounted to 3.02 µM. Also, the CC50 at 48 h in data set [2] was above 10 µM.

Regarding `CCc1ncnc(N(C)C(C)c2ccc(OC(=O)N(C)C)cc2)c1Cl` (stereo not drawn), the EC50 in data set [1] is above 10 µM. For the same compound, the CC50 at 48 h in data set [2] was above 10 µM.

`CCc1ncnc(NC(C)c2ccc3ccccc3c2)c1Cl` (stereo not drawn): in data set [1], the response was half-maximal at 0.139 µM (EC50). Further, in data set [2], the cytotoxic concentration (CC50) at 48 h was above 10 µM.

Regarding `CCc1ncnc(NC(C)c2sc3ccccc3c2C)c1Cl` (stereo not drawn), in data set [1], the midpoint of the response, the EC50, lay at 0.816 µM. This compound also returned a CC50 at 48 h in data set [2] above 10 µM.

As to `CCc1ncnc(NC(C)c2ccc(OC(=O)NCCCNC(C)=O)cc2)c1Cl` (stereo not drawn), it took 0.19 µM to reach a half-maximal effect in data set [1] (EC50). In data set [2], this compound came in with a CC50 at 48 h above 10 µM.

Consider `CCc1ncnc(NC(C)c2ccc3c(c2)N(C(C)=O)CCO3)c1Cl` (stereo not drawn), for which the EC50 in data set [1] amounted to 0.035 µM. The same compound registered a CC50 at 48 h in data set [2] above 10 µM.

For the compound `CCc1ncnc(NC(C)c2ccc(C(C)(C)C)cc2)c1Cl` (stereo not drawn), a half-maximal effect in data set [1] (EC50) was put at 0.016 µM. In data set [2], this compound returned a CC50 at 48 h above 10 µM.

Turning to `CCc1ncnc(NC(C)c2ccc3c(c2)N=C(NCCO)CO3)c1Cl` (stereo not drawn), in data set [1], the EC50 was found to be 0.353 µM. This compound gave a CC50 at 48 h in data set [2] above 10 µM.

The compound `CCc1nc(C)nc(NC(CC)c2ccc(Oc3ccc(F)cc3)cc2)c1Br` (stereo not drawn) displayed a concentration giving a half-maximal response (EC50) in data set [1] of 0.018 µM. This compound also registered a CC50 at 48 h in data set [2] above 10 µM.

The compound `CCc1ncnc(NC(CC)c2ccc(Oc3ccc(F)cc3)cc2)c1Br` (stereo not drawn) displayed an EC50 in data set [1] of 0.003 µM. Further, the half-maximal cytotoxic concentration (CC50) at 48 h in data set [2] was above 10 µM.

`CCc1ncnc(NC(C)c2ccc(NC(=O)N(C)CCCN(C)C(C)=O)cc2)c1Cl` (stereo not drawn) came in with an EC50 in data set [1] of 4.89 µM. This compound gave a half-maximal cytotoxic concentration (CC50) at 48 h in data set [2] above 10 µM.

On to `CCc1ncnc(NC(C)c2cc3cccc(OC)c3o2)c1Cl` (stereo not drawn), for which a half-maximal response in data set [1] (EC50) required 0.691 µM. Also, the CC50 at 48 h in data set [2] was above 10 µM.

In turn, `CCc1ncnc(NC(CC)c2ccc(Oc3ncnc4ccccc34)cc2)c1Cl` (stereo not drawn) displayed an EC50 in data set [1] of 0.048 µM. The compound further registered a CC50 at 48 h in data set [2] above 10 µM.

In data set [1], `CCc1ncnc(NC(C)c2ccc(NC(C)=O)cc2)c1Cl` (stereo not drawn) registered an EC50 of 1.19 µM. In data set [2], the CC50 at 48 h is above 10 µM.

With `CCc1ncnc(NC(C)c2ccc(OC(=O)N(C)CCCN(C)C(C)=O)cc2)c1Cl` (stereo not drawn), the EC50 in data set [1] was 0.327 µM. This compound also displayed a CC50 at 48 h in data set [2] above 10 µM.

In turn, `CCC(Nc1nc(C)nc(Cl)c1N)c1ccc(Oc2ccc(F)cc2)cc1` (stereo not drawn) returned an EC50 in data set [1] of 0.015 µM. In data set [2], this compound had a CC50 at 48 h above 10 µM.

In data set [1], `CCc1ncnc(NC(C)c2ccc(OC(=O)NCCOCCOCCOCCNC(C)=O)cc2)c1Cl` (stereo not drawn) displayed an EC50 of 0.19 µM. In addition, the CC50 at 48 h in data set [2] was above 10 µM.

In data set [1], `Cc1ccnc2c1NC(=O)c1cccnc1N2C1CC1` [NEVIRAPINE] came in with an EC50 of 0.05 µM. The CC50 at 48 h in data set [2] is above 10 µM.

`CCc1ncnc(NC(C)c2ccc(OC(=O)NCCOCCNC(C)=O)cc2)c1Cl` (stereo not drawn) displayed a concentration giving a half-maximal response (EC50) in data set [1] of 0.005 µM. In addition, the CC50 at 48 h in data set [2] is above 10 µM.

In data set [1], `CCc1ncnc(NC(C)c2cc3c(cc2O)CCCC3)c1Cl` (stereo not drawn) showed an EC50 of 0.778 µM. The same compound registered a 50% cytotoxic concentration (CC50) at 48 h in data set [2] above 10 µM.

`CCc1ncnc(NC(C)c2ccc3c(c2)NCCO3)c1Cl` (stereo not drawn) displayed an EC50 in data set [1] of 0.029 µM. The same compound registered a CC50 at 48 h in data set [2] above 10 µM.

Regarding `CCC(Nc1cc(C)ncn1)c1ccc(Oc2ccc(F)cc2)cc1` (stereo not drawn), the EC50 in data set [1] worked out at 0.324 µM. This compound also returned a CC50 at 48 h in data set [2] above 10 µM.

On to `CCc1ncnc(NCc2ccc(C(C)(C)C)cc2)c1Cl`, for which it took 0.331 µM to reach a half-maximal effect in data set [1] (EC50). The compound further registered a CC50 at 48 h in data set [2] above 10 µM.

Consider `O=C1Nc2ccc(Cl)cc2C(C#CC2CC2)(C(F)(F)F)O1` (single isomer, unassigned) [EFAVIRENZ], for which the EC50 in data set [1] turned out to be 0.0005 µM. Besides, the CC50 at 48 h in data set [2] was 10 µM.

In the case of `CCc1ncnc(NC(C)c2ccc(OC(=O)N(C)CCOCCN(C)C(C)=O)cc2)c1Cl` (stereo not drawn), in data set [1], the EC50 was 0.004 µM. The CC50 at 48 h in data set [2] was above 10 µM.

Compound `CCC(Nc1cc(COC)ncn1)c1ccc(Oc2ccc(F)cc2)cc1` (stereo not drawn) had an EC50 in data set [1] of 0.031 µM. In data set [2], the CC50 at 48 h is above 10 µM.

Compound `CCc1ncnc(N(C)C(C)c2ccc(OC(=O)N(C)CCOCCN(C)C(C)=O)cc2)c1Cl` (stereo not drawn) registered an EC50 in data set [1] above 10 µM. In data set [2], this compound displayed a 50% cytotoxic concentration (CC50) at 48 h above 10 µM.

`CCc1ncnc(NC(CC)c2ccc(-c3ccccc3)cc2)c1Cl` (stereo not drawn) yielded an EC50 in data set [1] of 0.017 µM. In addition, the CC50 at 48 h in data set [2] was above 10 µM.
